The source made the active and inactive calls.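 The calls were made as follows: active = membrane recruitment of a green fluorescent kinase sensor scored by eye at 30% or more; inactive = the rest.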

This assay has as its target G-protein coupled receptor 55 (Homo sapiens) (UniProt Q9Y2T6). The assay is described as follows: agonist-driven PKCbII translocation via GPR55 – imaging, HEK293, PKCbII-GFP, SAR follow-up (AID 463192). Conditions: HEK293 GPR55, PKCbII-GFP membrane recruitment imaging. In short, it runs like this:
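Assay system: HEK293 cells transiently expressing wild-type human GPR55 and PKC βII-GFP biosensor. Medium: serum-free MEM. Doses: four-point compound series, 10 nM to 10 µM final, duplicate. Timing: compound exposure 15 min, 37 °C. Measured by: fluorescence imaging of 1% PFA-fixed cells, visual scoring. Repeats: duplicates.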

G-protein coupled receptor 55 (Homo sapiens), sequence (Q9Y2T6 whole entry, looked up): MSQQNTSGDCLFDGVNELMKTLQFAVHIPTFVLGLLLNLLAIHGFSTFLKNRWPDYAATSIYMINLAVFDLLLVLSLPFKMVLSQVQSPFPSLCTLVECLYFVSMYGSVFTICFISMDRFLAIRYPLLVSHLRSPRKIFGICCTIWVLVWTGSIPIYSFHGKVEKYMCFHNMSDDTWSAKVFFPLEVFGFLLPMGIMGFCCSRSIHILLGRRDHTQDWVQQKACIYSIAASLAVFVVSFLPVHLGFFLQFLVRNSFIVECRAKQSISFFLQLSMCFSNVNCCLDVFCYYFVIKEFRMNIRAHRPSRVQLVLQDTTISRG

For the compound `Cc1cccc(N2CCN(C(=O)c3cc(S(=O)(=O)N(C)C)ccc3N3CCCC3)CC2)c1C`, the outcome is “active; +++”. `CN(C)S(=O)(=O)c1ccc(N2CCCC2)c(C(=O)N2CCN(c3ccc([N+](=O)[O-])cc3)CC2)c1`: the outcome is “active; +++”.

Turning to `COc1ccc2cc(C)c3nnc(SCC(=O)Nc4nc(-c5ccc(F)cc5)cs4)n3c2c1`, the outcome was “active; +++”. Turning to `Cc1occc1C(=O)Nc1ccc(OCc2ccccc2)cc1`, the outcome was “active; +++”.

On to `CCCN(CCC)Cc1c(C(=O)NN=Cc2c[nH]c3ccccc23)nnn1-c1nonc1N`, for which the outcome is “active; +++”. Consider `COc1ccc(-c2csc(NC(=O)CSc3nnc4c(C)cc5ccccc5n34)n2)cc1`, for which the outcome was “active; +++”. `COc1ccc(S(=O)(=O)N2CCOCC2)cc1NC(=O)c1cc2c(s1)CCCC2`: the outcome was “active; +++”. As for `COc1ccccc1/C=C/C(=O)NC(=S)Nc1ccc(S(=O)(=O)N(C)c2ccccc2)cc1`, the outcome is “active; +++”. In the case of `CC(C)Oc1ccc(S(=O)(=O)N2CCOCC2)cc1NC(=O)c1ccc(N2CCCC2=O)cc1`, the outcome is “active; +++”.

These data come from PubChem BioAssay AID463192 (Sanford-Burnham Center for Chemical Genomics, 2010).
